Source: ChEMBL document CHEMBL2440094, “Thiazolidinone-peptide hybrids as dengue virus protease inhibitors with antiviral activity in cell culture” (J Med Chem, 2013)
Calls of active or inactive are those of the source. The rule behind the calls is not given here.

System: not listed separately
Assay: Permeability of the compound by PAMPA
Type: ADME
Conditions: read-out: permeability
Outline: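 PAMPA with precoated trilayer lipid/oil/lipid membranes, donor wells holding 200 μM compound in PBS pH 7.4 (2% DMSO final), in triplicate. Incubated 5 h at room temperature. Donor and acceptor concentrations determined by UV plate reader or HPLC-UV against calibration curves. Pe and mass retention R calculated.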

Row | SMILES | Papp
1 | CCCC[C@H](NC(=O)[C@H](CCCCN)NC(=O)[C@H](CCCNC(=N)N)NC(=O)c1ccc(/C=C2\SC(=S)N(Cc3ccc(OC)cc3)C2=O)cc1)C(N)=O | 0.6 ×10⁻⁶ cm/s

System: not listed separately
Assay: Solubility of the compound in PBS buffer
Type: physicochemical
Conditions: not given

Row | SMILES | solubility
2 | CCCC[C@H](NC(=O)[C@H](CCCCN)NC(=O)[C@H](CCCNC(=N)N)NC(=O)c1ccc(/C=C2\SC(=S)N(Cc3ccc(Cl)cc3)C2=O)cc1)C(N)=O | Insoluble

System: Dengue virus
Assay: Inhibition of Dengue virus NS2B-NS3 protease expressed in Escherichia coli BL 21 (DE3) using Abz-Nle-Lys-Arg-Arg-Ser-3-(NO2)Tyr as substrate at 50 uM after 15 mins
Conditions: not given

Row | SMILES | inhibition
3 | CCCC[C@H](NC(=O)[C@H](CCCCN)NC(=O)[C@H](CCCNC(=N)N)NC(=O)c1ccc(/C=C2\SC(=S)N(Cc3ccc(Cl)cc3)C2=O)cc1)C(N)=O | 100%
4 | CCCC[C@H](NC(=O)[C@H](CCCCN)NC(=O)[C@H](CCCNC(=N)N)NC(=O)c1ccc(/C=C2\SC(=S)N(Cc3ccc(OC)cc3)C2=O)cc1)C(N)=O | 99.6%

System: Dengue virus
Assay: Mixed/noncompetitive type inhibition of Dengue virus NS2B-NS3 protease expressed in Escherichia coli BL 21 (DE3) using Abz-Nle-Lys-Arg-Arg-Ser-3-(NO2)Tyr as substrate by Cornish-Bowden plot analysis
Conditions: not given
Outline: (§1)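 DEN2 NS2B–NS3 FRET assay run at inhibitor 0–6 μM (prior-series compounds 5–50 μM) and substrate 50, 100, 150 and 200 μM, in triplicate, with inner-filter correction. Ki from Dixon plots (1/v vs [I]) and Ki′ from Cornish-Bowden plots (S/v vs [I]). Inhibition mode assigned from these plots.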

Row | SMILES | inhibition
5 | CCCC[C@H](NC(=O)[C@H](CCCCN)NC(=O)[C@H](CCCNC(=N)N)NC(=O)c1ccc(/C=C2\SC(=S)N(Cc3ccc(OC)cc3)C2=O)cc1)C(N)=O | Active

System: Huh-7
Assay: Cytotoxicity against human HuH7 cells at <50 uM after 48 hrs by firefly reporter assay
Type: cell-based
Conditions: huh-7, 48 h
Outline: (§2)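 Uninfected Huh-7 cells stably expressing firefly luciferase, seeded 5000/well and incubated overnight at 37 °C. Compound added at 1.56–50 μM, plus 100, 200 and 400 μM, then incubated as for infected cells (further 48 h after the 4 h point). Firefly luminescence read with 70 μM luciferin and 2 mM ATP. Mean of three wells as percent of DMSO control.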

Row | SMILES | Activity
6 | CCCC[C@H](NC(=O)[C@H](CCCCN)NC(=O)[C@H](CCCNC(=N)N)NC(=O)c1ccc(/C=C2\SC(=S)N(Cc3ccc(Cl)cc3)C2=O)cc1)C(N)=O | Non-toxic

System: not listed separately
Assay: Inhibition of Dengue virus NS2B-NS3 protease expressed in Escherichia coli BL 21 (DE3) using Abz-Nle-Lys-Arg-Arg-Ser-3-(NO2)Tyr as substrate assessed as enzyme-inhibitor complex by Cornish-Bowden plot analysis
Conditions: in the assay text read “Dixon plot” for “Cornish-Bowden plot”
Outline: as §1

Row | SMILES | Ki
7 | CCCC[C@H](NC(=O)[C@H](CCCCN)NC(=O)[C@H](CCCNC(=N)N)NC(=O)c1ccc(/C=C2\SC(=S)N(Cc3ccc(Cl)cc3)C2=O)cc1)C(N)=O | > 10 µM
8 | CCCC[C@H](NC(=O)[C@H](CCCCN)NC(=O)[C@H](CCCNC(=N)N)NC(=O)c1ccc(/C=C2\SC(=S)N(Cc3ccc(OC)cc3)C2=O)cc1)C(N)=O | 7.8 µM

System: not listed separately
Assay: Inhibition of Dengue virus NS2B-NS3 protease expressed in Escherichia coli BL 21 (DE3) using Abz-Nle-Lys-Arg-Arg-Ser-3-(NO2)Tyr as substrate assessed as enzyme-substrate-inhibitor complex by Cornish-Bowden plot analysis
Conditions: not given
Outline: as §1

Row | SMILES | Ki
9 | CCCC[C@H](NC(=O)[C@H](CCCCN)NC(=O)[C@H](CCCNC(=N)N)NC(=O)c1ccc(/C=C2\SC(=S)N(Cc3ccc(Cl)cc3)C2=O)cc1)C(N)=O | 8.6 µM
10 | CCCC[C@H](NC(=O)[C@H](CCCCN)NC(=O)[C@H](CCCNC(=N)N)NC(=O)c1ccc(/C=C2\SC(=S)N(Cc3ccc(OC)cc3)C2=O)cc1)C(N)=O | 8.3 µM

System: West Nile virus
Assay: Inhibition of West Nile virus NS2B-NS3 protease expressed in Escherichia coli BL 21 (DE3) using Abz-Gly-Leu-Lys-Arg-Gly-Gly-3-(NO2)Tyr as substrate at 50 uM after 15 mins
Conditions: not given

Row | SMILES | inhibition
11 | CCCC[C@H](NC(=O)[C@H](CCCCN)NC(=O)[C@H](CCCNC(=N)N)NC(=O)c1ccc(/C=C2\SC(=S)N(Cc3ccc(Cl)cc3)C2=O)cc1)C(N)=O | 100%
12 | CCCC[C@H](NC(=O)[C@H](CCCCN)NC(=O)[C@H](CCCNC(=N)N)NC(=O)c1ccc(/C=C2\SC(=S)N(Cc3ccc(OC)cc3)C2=O)cc1)C(N)=O | 99%

System: dengue virus type 2
Assay: Antiviral activity against Dengue virus 2 infected in human Huh-7 cells assessed as inhibition of viral replication after 48 hrs by luciferase reporter gene assay
Type: functional, organism-based
Conditions: Huh-7, 48 h
Outline: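 Huh-7 cells seeded 5000/well, incubated overnight at 37 °C, then given compound (1.56–50 μM final, 2-fold series in DMEM with 10% FCS). Dengue 2 renilla luciferase reporter virus (MOI 10) added 4 h later. After 48 h at 37 °C, cells lysed and renilla luminescence read with coelenterazine. At least four wells per concentration, expressed relative to DMSO control. EC50 by nonlinear regression.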

Row | SMILES | EC50
13 | CCCC[C@H](NC(=O)[C@H](CCCCN)NC(=O)[C@H](CCCNC(=N)N)NC(=O)c1ccc(/C=C2\SC(=S)N(Cc3ccc(Cl)cc3)C2=O)cc1)C(N)=O | 31.5 µM
14 | CCCC[C@H](NC(=O)[C@H](CCCCN)NC(=O)[C@H](CCCNC(=N)N)NC(=O)c1ccc(/C=C2\SC(=S)N(Cc3ccc(OC)cc3)C2=O)cc1)C(N)=O | 37.3 µM

System: Dengue virus
Assay: Uncompetitive inhibition of Dengue virus NS2B-NS3 protease expressed in Escherichia coli BL 21 (DE3) using Abz-Nle-Lys-Arg-Arg-Ser-3-(NO2)Tyr as substrate by Cornish-Bowden plot analysis
Conditions: not given
Outline: as §1

Row | SMILES | inhibition
15 | CCCC[C@H](NC(=O)[C@H](CCCCN)NC(=O)[C@H](CCCNC(=N)N)NC(=O)c1ccc(/C=C2\SC(=S)N(Cc3ccc(Cl)cc3)C2=O)cc1)C(N)=O | Active

System: not listed separately
Assay: Inhibition of Dengue virus NS2B-NS3 protease expressed in Escherichia coli BL 21 (DE3) using Abz-Nle-Lys-Arg-Arg-Ser-3-(NO2)Tyr as substrate after 15 mins
Conditions: not given

Row | SMILES | IC50
16 | CCCC[C@H](NC(=O)[C@H](CCCCN)NC(=O)[C@H](CCCNC(=N)N)NC(=O)c1ccc(/C=C2\SC(=S)N(Cc3ccc(Cl)cc3)C2=O)cc1)C(N)=O | > 10 µM
17 | CCCC[C@H](NC(=O)[C@H](CCCCN)NC(=O)[C@H](CCCNC(=N)N)NC(=O)c1ccc(/C=C2\SC(=S)N(Cc3ccc(OC)cc3)C2=O)cc1)C(N)=O | 7.9 µM

Target: Prothrombin (Homo sapiens) (UniProt P00734)
Assay: Inhibition of thrombin (unknown origin) using Boc-Val-Pro-Arg-AMC as substrate at 25 uM after 10 mins by continuous fluorimetric assay
Conditions: not given
Outline: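 Thrombin (10 nM) preincubated 15 min with inhibitor (25 μM final) in 50 mM Tris-HCl pH 7.5, 150 mM NaCl, 0.05% Tween 20. Boc-Val-Pro-Arg-AMC then added to 50 μM (Km 16 μM). Fluorescence (ex 355 nm, em 460 nm) followed for 10 min as slope. Triplicate; percent inhibition versus no-inhibitor control.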

Row | SMILES | inhibition
18 | CCCC[C@H](NC(=O)[C@H](CCCCN)NC(=O)[C@H](CCCNC(=N)N)NC(=O)c1ccc(/C=C2\SC(=S)N(Cc3ccc(Cl)cc3)C2=O)cc1)C(N)=O | 13.3%
19 | CCCC[C@H](NC(=O)[C@H](CCCCN)NC(=O)[C@H](CCCNC(=N)N)NC(=O)c1ccc(/C=C2\SC(=S)N(Cc3ccc(OC)cc3)C2=O)cc1)C(N)=O | 15%

System: Huh-7
Assay: Cytotoxicity against human HuH7 cells at 50 uM after 48 hrs by firefly reporter assay
Type: cell-based
Conditions: huh-7, 48 h
Outline: as §2

Row | SMILES | Activity
20 | CCCC[C@H](NC(=O)[C@H](CCCCN)NC(=O)[C@H](CCCNC(=N)N)NC(=O)c1ccc(/C=C2\SC(=S)N(Cc3ccc(Cl)cc3)C2=O)cc1)C(N)=O | Toxic

System: dengue virus type 2
Assay: Antiviral activity against Dengue virus 2 infected in human Huh-7 cells assessed as inhibition of virus-induced plaque formation at 50 uM after 48
Type: functional, organism-based
Conditions: not given
Outline: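 Huh-7 cells seeded in 12-well plates and pretreated with compound (50 μM) for 4 h. Infected for 1 h with dengue reporter virus (MOI 5) in the presence of compound, then medium replaced with compound-containing DMEM. Supernatant harvested at 48 h and filtered. Titer determined by plaque assay on Vero cells. Mean ± SD of three independent experiments.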

Row | SMILES | inhibition
21 | CCCC[C@H](NC(=O)[C@H](CCCCN)NC(=O)[C@H](CCCNC(=N)N)NC(=O)c1ccc(/C=C2\SC(=S)N(Cc3ccc(Cl)cc3)C2=O)cc1)C(N)=O | Active
